ChEMBL document CHEMBL2331548, “Identification of N-acyl 4-(3-pyridonyl)phenylalanine derivatives and their orally active prodrug esters as dual acting α4β1 and α4β7 receptor antagonists” (Bioorg Med Chem Lett, 2013)
In brackets after ≈: the same amount, converted by molar mass. One block for each compound: values may come before it. Activity calls are given as the source filed them. No cut-off for these calls is given here.

What was measured:
[1] = Solubility in water; assay type: physicochemical
[2] = Oral bioavailability in dog; assay type: ADME, organism-based, Canis lupus familiaris; conditions: in vivo
[3] = Oral bioavailability in rat; assay type: ADME, organism-based; conditions: in vivo
hERG (KCNH2) = hERG (KCNH2) (Homo sapiens, UniProt Q12809); experiment: Inhibition of human ERG
Sequence of hERG (KCNH2) (Q12809 whole entry): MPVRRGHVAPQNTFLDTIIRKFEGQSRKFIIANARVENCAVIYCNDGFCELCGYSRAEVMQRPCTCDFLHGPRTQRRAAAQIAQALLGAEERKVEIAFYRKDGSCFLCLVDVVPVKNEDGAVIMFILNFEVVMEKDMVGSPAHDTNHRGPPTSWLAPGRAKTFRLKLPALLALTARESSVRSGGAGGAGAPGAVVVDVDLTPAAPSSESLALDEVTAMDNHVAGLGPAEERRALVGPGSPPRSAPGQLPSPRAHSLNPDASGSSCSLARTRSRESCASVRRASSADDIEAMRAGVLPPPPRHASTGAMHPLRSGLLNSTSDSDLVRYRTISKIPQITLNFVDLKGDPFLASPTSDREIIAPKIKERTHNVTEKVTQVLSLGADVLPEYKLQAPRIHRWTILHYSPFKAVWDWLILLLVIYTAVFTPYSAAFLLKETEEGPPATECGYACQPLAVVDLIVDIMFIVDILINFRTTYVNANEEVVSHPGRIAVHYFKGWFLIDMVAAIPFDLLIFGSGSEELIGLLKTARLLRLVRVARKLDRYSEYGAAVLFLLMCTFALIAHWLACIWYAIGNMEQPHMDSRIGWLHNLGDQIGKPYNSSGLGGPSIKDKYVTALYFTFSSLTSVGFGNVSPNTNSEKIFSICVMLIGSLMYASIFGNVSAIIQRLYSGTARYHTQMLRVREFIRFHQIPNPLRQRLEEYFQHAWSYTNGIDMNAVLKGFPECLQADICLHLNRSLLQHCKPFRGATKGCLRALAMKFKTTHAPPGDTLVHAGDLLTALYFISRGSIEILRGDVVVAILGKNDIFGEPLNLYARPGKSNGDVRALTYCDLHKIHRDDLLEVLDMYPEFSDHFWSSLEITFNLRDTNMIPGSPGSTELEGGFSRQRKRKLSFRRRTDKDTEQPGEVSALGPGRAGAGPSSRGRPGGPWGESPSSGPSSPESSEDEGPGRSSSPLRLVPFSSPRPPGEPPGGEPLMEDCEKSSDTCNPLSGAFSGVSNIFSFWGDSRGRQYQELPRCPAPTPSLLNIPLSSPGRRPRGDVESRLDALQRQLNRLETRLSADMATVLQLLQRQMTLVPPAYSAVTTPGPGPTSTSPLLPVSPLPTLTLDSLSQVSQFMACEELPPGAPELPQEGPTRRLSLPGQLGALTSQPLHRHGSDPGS

[4] = Stability in simulated intestinal fluid at pH 7.5 assessed as half life; assay type: physicochemical; conditions: simulated gi fluid
[5] = Solubility in simulated gastric fluid at pH 2.0; assay type: physicochemical
[6] = Apparent permeability across human Caco2 cells; assay type: ADME, cell-based; conditions: Caco-2
[7] = Clearance in dog at 10 mg/kg, iv; assay type: ADME, organism-based, Canis lupus familiaris; design: dose 10 mg/kg, route intravenous; conditions: in vivo
How it was run: (§1)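 Intravenous pharmacokinetics of the acid: rat and dog dosed at 10 mg/kg, monkey at 15 mg/kg. AUC (ng h/mL), clearance (mL/min/kg) and Vss (mL/kg) derived from plasma levels.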

[8] = AUC in dog at 10 mg/kg, iv; assay type: ADME, organism-based, Canis lupus familiaris; design: dose 10 mg/kg, route intravenous; conditions: plasma; how it was run: as §1
[9] = Clearance in rat at 10 mg/kg, iv; assay type: ADME, organism-based; design: dose 10 mg/kg, route intravenous; conditions: in vivo; how it was run: as §1
[10] = AUC in rat at 10 mg/kg, iv; assay type: ADME, organism-based; design: dose 10 mg/kg, route intravenous; conditions: plasma; how it was run: as §1
[11] = target: Integrin alpha-4/beta-7 (Homo sapiens) (UniProt P13612+P26010); experiment: Inhibition of human MAdCAM1 binding to integrin alpha4beta7 receptor in human RPMI 8866 cells labeled with Calcein AM relative to RO0270608; assay type: cell-based
How it was run: (§2)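 Serially diluted compound tested for blocking adhesion of Calcein AM-labelled cells to recombinant human counter-ligand: RAMOS cells on VCAM-1 (α4β1) and RPMI 8866 cells on MAdCAM-1 (α4β7). Cells activated beforehand in Mn2+-containing binding buffer for maximal activation. IC50 taken from fluorescence; RO0270608 run on every plate, and relative potency expressed as fold versus this control because cell activity drifted with passage.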

Integrin alpha-4/beta-1 [12] = target: T1, Integrin alpha-4/beta-1 (Homo sapiens, UniProt P05556+P13612); experiment: Inhibition of human VCAM1 binding to integrin alpha4beta1 receptor in human Ramos cells labeled with Calcein AM relative to RO0270608; assay type: cell-based; how it was run: as §2
T1 sequence (P05556 whole entry, one chain of several): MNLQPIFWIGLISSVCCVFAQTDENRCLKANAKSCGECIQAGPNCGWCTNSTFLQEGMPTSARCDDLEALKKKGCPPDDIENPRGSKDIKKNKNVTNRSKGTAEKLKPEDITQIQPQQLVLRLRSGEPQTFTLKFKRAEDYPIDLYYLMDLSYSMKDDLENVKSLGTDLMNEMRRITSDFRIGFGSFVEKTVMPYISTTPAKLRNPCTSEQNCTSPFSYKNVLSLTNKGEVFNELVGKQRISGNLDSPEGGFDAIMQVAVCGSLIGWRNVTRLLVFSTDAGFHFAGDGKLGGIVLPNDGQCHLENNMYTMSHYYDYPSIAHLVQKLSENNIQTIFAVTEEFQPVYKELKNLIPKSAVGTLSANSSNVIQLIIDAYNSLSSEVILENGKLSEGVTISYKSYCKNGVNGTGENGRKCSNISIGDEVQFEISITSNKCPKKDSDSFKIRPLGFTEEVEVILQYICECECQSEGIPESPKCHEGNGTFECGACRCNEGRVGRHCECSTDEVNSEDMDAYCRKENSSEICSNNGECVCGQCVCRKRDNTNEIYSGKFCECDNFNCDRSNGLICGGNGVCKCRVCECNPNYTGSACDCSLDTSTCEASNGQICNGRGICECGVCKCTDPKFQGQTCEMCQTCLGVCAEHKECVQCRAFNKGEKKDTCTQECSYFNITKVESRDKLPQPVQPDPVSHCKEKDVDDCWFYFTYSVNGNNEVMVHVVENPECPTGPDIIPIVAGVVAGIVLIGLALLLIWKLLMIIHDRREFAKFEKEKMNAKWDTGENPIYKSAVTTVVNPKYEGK

Integrin alpha-4/beta-7 = target: T2, Integrin alpha-4/beta-7 (Homo sapiens, UniProt P13612+P26010); experiment: Inhibition of human MAdCAM1 binding to integrin alpha4beta7 receptor in human RPMI 8866 cells labeled with Calcein AM; assay type: cell-based; how it was run: as §2
T2 sequence (P13612 whole entry): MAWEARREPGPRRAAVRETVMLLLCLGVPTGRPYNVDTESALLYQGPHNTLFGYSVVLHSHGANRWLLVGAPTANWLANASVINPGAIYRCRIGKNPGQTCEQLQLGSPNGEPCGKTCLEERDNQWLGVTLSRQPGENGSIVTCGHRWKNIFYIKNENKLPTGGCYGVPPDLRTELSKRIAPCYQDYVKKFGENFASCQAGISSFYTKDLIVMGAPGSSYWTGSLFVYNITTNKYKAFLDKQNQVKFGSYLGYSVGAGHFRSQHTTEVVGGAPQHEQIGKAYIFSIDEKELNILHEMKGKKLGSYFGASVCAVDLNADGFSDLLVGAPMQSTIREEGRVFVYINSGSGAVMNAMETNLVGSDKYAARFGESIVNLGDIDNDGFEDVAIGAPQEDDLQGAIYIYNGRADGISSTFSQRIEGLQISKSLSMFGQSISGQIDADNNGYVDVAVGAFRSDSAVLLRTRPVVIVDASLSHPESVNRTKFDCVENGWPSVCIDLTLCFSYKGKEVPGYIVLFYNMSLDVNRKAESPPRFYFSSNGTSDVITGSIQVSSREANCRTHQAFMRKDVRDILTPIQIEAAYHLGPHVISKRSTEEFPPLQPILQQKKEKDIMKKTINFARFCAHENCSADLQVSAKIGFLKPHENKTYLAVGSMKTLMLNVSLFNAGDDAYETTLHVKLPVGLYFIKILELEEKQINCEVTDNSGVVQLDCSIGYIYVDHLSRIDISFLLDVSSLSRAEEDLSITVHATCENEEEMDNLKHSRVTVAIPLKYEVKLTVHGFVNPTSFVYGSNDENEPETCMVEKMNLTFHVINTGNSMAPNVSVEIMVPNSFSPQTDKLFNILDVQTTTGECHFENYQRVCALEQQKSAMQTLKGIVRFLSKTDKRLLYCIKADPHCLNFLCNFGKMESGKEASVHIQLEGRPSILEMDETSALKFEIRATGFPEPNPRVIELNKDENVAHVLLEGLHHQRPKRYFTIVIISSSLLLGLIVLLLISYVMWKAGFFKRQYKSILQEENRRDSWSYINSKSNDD
T2 sequence (P26010 whole entry): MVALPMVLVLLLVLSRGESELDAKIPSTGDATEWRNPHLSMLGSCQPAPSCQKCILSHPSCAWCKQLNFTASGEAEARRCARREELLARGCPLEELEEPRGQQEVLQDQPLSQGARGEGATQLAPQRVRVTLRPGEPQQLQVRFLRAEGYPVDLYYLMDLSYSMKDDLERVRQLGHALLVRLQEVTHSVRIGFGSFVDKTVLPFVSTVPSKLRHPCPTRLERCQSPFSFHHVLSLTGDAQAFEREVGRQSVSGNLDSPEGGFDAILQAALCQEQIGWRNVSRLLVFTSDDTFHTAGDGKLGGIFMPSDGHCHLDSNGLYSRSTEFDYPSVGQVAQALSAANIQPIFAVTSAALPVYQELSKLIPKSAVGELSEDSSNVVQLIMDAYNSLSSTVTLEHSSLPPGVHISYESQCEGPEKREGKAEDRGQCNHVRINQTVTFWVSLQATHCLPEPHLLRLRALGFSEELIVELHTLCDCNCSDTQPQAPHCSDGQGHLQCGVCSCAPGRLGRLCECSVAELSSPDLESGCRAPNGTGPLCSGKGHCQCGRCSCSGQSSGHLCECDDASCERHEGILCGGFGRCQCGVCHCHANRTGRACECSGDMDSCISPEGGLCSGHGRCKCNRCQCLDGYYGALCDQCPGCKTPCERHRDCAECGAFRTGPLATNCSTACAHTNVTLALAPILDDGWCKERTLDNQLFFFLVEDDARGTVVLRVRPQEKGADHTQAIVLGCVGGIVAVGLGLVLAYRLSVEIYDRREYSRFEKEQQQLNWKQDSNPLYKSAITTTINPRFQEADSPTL

Integrin alpha-4/beta-1 [13] = target: T1, Integrin alpha-4/beta-1; experiment: Inhibition of human VCAM1 binding to integrin alpha4beta1 receptor in human Ramos cells labeled with Calcein AM; assay type: cell-based; how it was run: as §2
[14] = AUC in monkey at 15 mg/kg, iv; conditions: cynomolgus monkey, plasma
[15] = Clearance in monkey at 15 mg/kg, iv; conditions: cynomolgus monkey, in vivo
Liver microsomes [16] = experiment: Stability in human liver microsomes assessed as prodrug hydrolysis; assay type: ADME, Microsome
How it was run: (§3)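 Ester prodrug incubated in liver microsomal preparations from mouse, rat, dog, monkey and human; percent of ester remaining followed at 0, 10, 30 and 90 min. A buffer-only incubation without microsomes served as control.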

Liver [17] = experiment: Stability in dog liver microsomes assessed as prodrug hydrolysis; assay type: ADME, Canis lupus familiaris, Microsome; how it was run: as §3
Liver microsomes [18] = experiment: Stability in rat liver microsomes assessed as prodrug hydrolysis; assay type: ADME, Microsome; how it was run: as §3
[19] = Stability in monkey liver microsomes assessed as prodrug hydrolysis; assay type: ADME, Macaca mulatta, Microsome; conditions: rhesus monkey; how it was run: as §3
Liver [20] = experiment: Stability in mouse liver microsomes assessed as prodrug hydrolysis; assay type: ADME, Microsome; how it was run: as §3
Plasma = experiment: Stability in dog plasma assessed as unchanged prodrug level on days 1 and 6; assay type: ADME, cell-free, Canis lupus familiaris
How it was run: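 Unchanged prodrug measured in dog plasma on days 1 and 6 of subchronic safety studies after dosing with the ester prodrug.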

Cynomolgus monkey [21] = experiment: Antiinflammatory activity in cynomolgus monkey challenged with aerosolized Ascaris suum extract assessed as reduction in total leukocytes influx into lungs at 10 and 30 mg/kg, po administered 2 hrs before antigen challenge measured 24 hrs after antigen challenge; assay type: functional, organism-based; design: dose 30 mg/kg; conditions: Macaca fascicularis
How it was run: (§4)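 Cynomolgus monkeys (atopic) dosed orally at 10 or 30 mg/kg, or vehicle, then challenged 2 h later with aerosolized Ascaris suum extract. Bronchiolar lavage fluid collected 24 h post-challenge and inflammatory cells counted by type (macrophages, neutrophils, eosinophils, lymphocytes, total) as cells ×10^4/mL.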

Cynomolgus monkey [22] = experiment: Antiinflammatory activity in cynomolgus monkey challenged with aerosolized Ascaris suum extract assessed as reduction in neutrophils influx into lungs at 10 and 30 mg/kg, po administered 2 hrs before antigen challenge measured 24 hrs after antigen challenge; assay type: functional, organism-based; design: dose 30 mg/kg; conditions: Macaca fascicularis; how it was run: as §4
Cynomolgus monkey [23] = experiment: Antiinflammatory activity in cynomolgus monkey challenged with aerosolized Ascaris suum extract assessed as reduction in lymphocytes influx into lungs at 10 and 30 mg/kg, po administered 2 hrs before antigen challenge measured 24 hrs after antigen challenge; assay type: functional, organism-based; design: dose 30 mg/kg; conditions: Macaca fascicularis; how it was run: as §4
Cynomolgus monkey [24] = experiment: Antiinflammatory activity in cynomolgus monkey challenged with aerosolized Ascaris suum extract assessed as reduction in eosinophils influx into lungs at 10 and 30 mg/kg, po administered 2 hrs before antigen challenge measured 24 hrs after antigen challenge; assay type: functional, organism-based; design: dose 30 mg/kg; conditions: Macaca fascicularis; how it was run: as §4
Canis familiaris [25] = experiment: Cmax in dog at 50 mg/kg, po; assay type: ADME, organism-based, Canis lupus familiaris; design: dose 50 mg/kg, route oral; conditions: in vivo
How it was run: (§5)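 Ester prodrug given orally (rat and dog 50 mg/kg, monkey 30 mg/kg). Plasma exposure measured as the parent acid, reported as AUC and Cmax; bioavailability (F%) calculated for the acid.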

[26] = Oral bioavailability in dog at 50 mg/kg; assay type: ADME, organism-based, Canis lupus familiaris; conditions: in vivo; how it was run: as §5
Canis familiaris [27] = experiment: AUC in dog assessed as (2S)-2-(2,6-dichlorobenzamido)-3-(4-(2-hydroxy-1,6-dimethyl-4-(trifluoromethyl)-1,2-dihydropyridin-3-yl)phenyl)propanoic acid level at 50 mg/kg, po; assay type: ADME, organism-based, Canis lupus familiaris, Plasma; design: dose 50 mg/kg, route oral; conditions: in vivo; how it was run: as §5
[28] = Oral bioavailability in rat at 50 mg/kg; assay type: ADME, organism-based; conditions: in vivo; how it was run: as §5
Rattus norvegicus [29] = experiment: Cmax in rat at 50 mg/kg, po; assay type: ADME, organism-based; design: dose 50 mg/kg, route oral; conditions: in vivo; how it was run: as §5
Rattus norvegicus [30] = experiment: AUC in rat assessed as (2S)-2-(2,6-dichlorobenzamido)-3-(4-(2-hydroxy-1,6-dimethyl-4-(trifluoromethyl)-1,2-dihydropyridin-3-yl)phenyl)propanoic acid level at 50 mg/kg, po; assay type: ADME, organism-based, Plasma; design: dose 50 mg/kg, route oral; conditions: in vivo; how it was run: as §5
[31] = Solubility in simulated intestinal fluid at pH 7.5; assay type: physicochemical
Macaca fascicularis [32] = experiment: Oral bioavailability in monkey at 30 mg/kg; conditions: cynomolgus monkey, in vivo
Macaca fascicularis [33] = experiment: AUC in monkey assessed as (2S)-2-(2,6-dichlorobenzamido)-3-(4-(2-hydroxy-1,6-dimethyl-4-(trifluoromethyl)-1,2-dihydropyridin-3-yl)phenyl)propanoic acid level at 30 mg/kg, po; conditions: cynomolgus monkey, in vivo

- solubility [1]: 6 µg/mL (≈ 10.8 µM)
- bioavailability [2]: 2%
- bioavailability [3]: 18%
- Stability [4]: Stable
- solubility ([5]; simulated gi fluid, BLD = below limit of detection): BLD
- Papp [6]: 27.1 ×10⁻⁶ cm/s
SMILES: CCOC(=O)[C@H](Cc1ccc(-c2c(C(F)(F)F)cc(C)n(C)c2=O)cc1)NC(=O)c1c(Cl)cccc1Cl
- IC20 (hERG (KCNH2)): 2700 nM

- clearance [7]: 16.5 mL/min/kg
- AUC [8]: 10900 ng·h/mL
- clearance [9]: 15.7 mL/min/kg
- AUC [10]: 10900 ng·h/mL
- Papp [6]: 0.14 ×10⁻⁶ cm/s
- Ratio IC50 [11]: 6.5
- Ratio IC50 (Integrin alpha-4/beta-1 [12]): 0.81
- IC50 (Integrin alpha-4/beta-7): 42 nM
- IC50 (Integrin alpha-4/beta-1 [13]): 32 nM
- AUC [14]: 35100 ng·h/mL
- clearance [15]: 3 mL/min/kg
SMILES: Cc1cc(C(F)(F)F)c(-c2ccc(C[C@H](NC(=O)c3c(Cl)cccc3Cl)C(=O)O)cc2)c(=O)n1C

- Stability (Liver microsomes [16]): Stable
- Stability (Liver [17]): Stable
- Stability (Liver microsomes [18]): Unstable
- Stability [19]: Unstable
- Stability (Liver [20]): Unstable
- Stability (Plasma): 10%
- Cmax (Canis familiaris [25]): 2400 ng/mL
- bioavailability [26]: 13%
- AUC (Canis familiaris [27]): 6420 ng·h/mL
- bioavailability [28]: 11%
- Cmax (Rattus norvegicus [29]): 2500 ng/mL
- AUC (Rattus norvegicus [30]): 6100 ng·h/mL
- bioavailability [3]: 11%
- Stability [4]: Stable
- solubility ([5]; simulated gastric fluid, read-out: solubility): 3900 µg/mL (≈ 5960 µM)
- solubility [31]: 330 µg/mL (≈ 504 µM)
- Papp [6]: 16.5 ×10⁻⁶ cm/s
- bioavailability (Macaca fascicularis [32]): 46%
- AUC (Macaca fascicularis [33]): 30150 ng·h/mL
SMILES: Cc1cc(C(F)(F)F)c(-c2ccc(C[C@H](NC(=O)c3c(Cl)cccc3Cl)C(=O)OCCCN3CCOCC3)cc2)c(=O)n1C
- Activity (Cynomolgus monkey [21]): Active
- Activity (Cynomolgus monkey [22]): Active
- Activity (Cynomolgus monkey [23]): Active
- Activity (Cynomolgus monkey [24]): Active
- IC20 (hERG (KCNH2)): 2900 nM
